Series [1] relates to Bacillus anthracis. As to the kind of experiment: Antimicrobial activity against Bacillus anthracis Sterne vegetative cells by broth microdilution method. The format is functional. Background: In broth dilution the organism is exposed to a series of concentrations in liquid medium.
The subject of the next series is Enterococcus faecium. Kind of series: Antimicrobial activity against vancomycin-resistant Enterococcus faecium B42762 by broth microdilution method. The format is functional.
For series [2], the system named is Staphylococcus aureus. As to the kind of experiment: Antimicrobial activity against methicillin-resistant Staphylococcus aureus 1094 by broth microdilution method. The format is functional.
In series [3] the test system is Bacillus subtilis. As to the kind of experiment: Inhibition of RNA synthesis in Bacillus subtilis BD54 at 5 X MIC by [5-3H]uridine incorporation assay. The format is functional. The gist of the method:
(§1)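 Precursors were [methyl-3H]thymidine (DNA), [5-3H]uridine (RNA), L-[4,5-3H]leucine (protein) and N-acetyl-D-[1-3H]glucosamine (cell wall). Samples taken over time, precipitated with equal volume of ice-cold 20% TCA, filtered on glass fibre, and counted. cpm plotted against time.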

The test system of series [4] is Enterococcus faecalis. As to the kind of experiment: Antimicrobial activity against Enterococcus faecalis 29212 clinical isolate by broth microdilution method. The format is functional.
Series [5] has as its system Bacillus anthracis. As to the kind of experiment: microbe, parasite or virus in culture. The settings on record: Ames.
Series [6] relates to Mycolicibacterium smegmatis. As to the kind of experiment: Antimicrobial activity against Mycobacterium smegmatis 19420 by broth microdilution method. The format is functional. The method in brief: (§2)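 Broth microdilution. Log-phase cultures (5 × 10^5 CFU/ml) seeded in 96-well plates with compound from 0 to 20 µM or 1% DMSO control. Incubated at 37°C for 16 to 20 h. Growth read as absorbance at 600 nm.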

In a further series the test system is Bacillus licheniformis. As to the kind of experiment: Antimicrobial activity against Bacillus licheniformis clinical isolate by broth microdilution method. The format is functional.
Series [7] relates to Bacillus subtilis. As to the kind of experiment: Inhibition of DNA synthesis in Bacillus subtilis BD54 at 5 X MIC by [3H]thymidine incorporation assay. The format is functional, organism-based. The gist of the method:
as §1

The test system of series [8] is Staphylococcus aureus. As to the kind of experiment: Antimicrobial activity against Staphylococcus aureus ATCC 25923 by broth microdilution method. The class given is functional. The gist of the method:
as §2

The test system of another series is Burkholderia mallei. Kind of series: Antimicrobial activity against Burkholderia mallei ATCC 23344 by broth microdilution method. The class given is functional.
The subject of series [9] is Staphylococcus aureus. Kind of series: Antimicrobial activity against methicillin-resistant Staphylococcus aureus clinical isolate by broth microdilution method. The class given is functional.
For the next series, the system named is Yersinia pestis. As to the kind of experiment: Antimicrobial activity against Yersinia pestis by broth microdilution method. The class given is functional.
For the next series, the system named is Burkholderia cepacia. As to the kind of experiment: Antimicrobial activity against Burkholderia cepacia clinical isolate by broth microdilution method. The class given is functional. The method in brief: as §2
The next series relates to Escherichia coli. As to the kind of experiment: Antimicrobial activity against Escherichia coli J53 clinical isolate by broth microdilution method. The format is functional.
The test system of series [10] is Bacillus anthracis. As to the kind of experiment: Antimicrobial activity against Bacillus anthracis Sterne spores by broth microdilution method. The class given is functional.
The subject of series [11] is Enterococcus faecalis. Kind of series: Antimicrobial activity against vancomycin-resistant Enterococcus faecalis ATCC 51575 by broth microdilution method. The class given is functional.
The test system of another series is Klebsiella pneumoniae. Kind of series: Antimicrobial activity against Klebsiella pneumoniae 5657 by broth microdilution method. The class given is functional. The method in brief:
as §2

For the next series, the system named is Brevibacillus brevis. Kind of series: Antimicrobial activity against Bacillus brevis clinical isolate by broth microdilution method. The class given is functional. The gist of the method:
as §2

Series [12] concerns Bacillus anthracis. Kind of series: Antimicrobial activity against Bacillus anthracis Vollum clinical isolate by broth microdilution method. The format is functional.
The test system of series [13] is Enterococcus faecalis. As to the kind of experiment: Antimicrobial activity against Enterococcus faecalis clinical isolate by broth microdilution method. The format is functional. The method in brief: as §2
Series [14] concerns Bacillus subtilis. As to the kind of experiment: Inhibition of cell wall synthesis in Bacillus subtilis BD54 at 5 X MIC by N-acetyl-D-[1-3H] glucosamine incorporation assay. The class given is functional. The method in brief: as §1
The test system of series [15] is Mycolicibacterium smegmatis. Kind of series: Antimicrobial activity against Mycobacterium smegmatis 35798 by broth microdilution method. The class given is functional. The gist of the method: as §2
The subject of series [16] is Burkholderia pseudomallei. As to the kind of experiment: Antimicrobial activity against Burkholderia pseudomallei DD503 by broth microdilution method. The class given is functional.
Series [17] has as its system Burkholderia thailandensis. Kind of series: Antimicrobial activity against Burkholderia thailandensis by broth microdilution method. The format is functional.
A further series deals with Priestia megaterium. As to the kind of experiment: Antimicrobial activity against Bacillus megaterium clinical isolate by broth microdilution method. The format is functional.
Series [18] relates to Staphylococcus aureus. As to the kind of experiment: Antimicrobial activity against Staphylococcus aureus by broth microdilution method. The class given is functional. The gist of the method:
as §2

Series [19] is described as follows: Cytotoxicity against human HeLa cells after 3 days by MTS assay in presence of 10% fetal calf serum. The class given is cell-based. For orientation: Tetrazolium dyes change colour on reduction, which living cells bring about.
For series [20], the system named is Bacillus anthracis. Kind of series: microbe, parasite or virus in culture. The conditions noted are these: Ames. This is another data set of the same source.
The subject of series [21] is Mycolicibacterium smegmatis. Kind of series: Antimicrobial activity against Mycobacterium smegmatis 700009 by broth microdilution method. The class given is functional. The method in brief:
as §2

In a further series the test system is Pseudomonas aeruginosa. As to the kind of experiment: Antimicrobial activity against Pseudomonas aeruginosa PAO1 by broth microdilution method. The format is functional. The gist of the method:
as §2

Series [22] concerns Bacillus anthracis. Kind of series: Inhibition of spore germination in Bacillus anthracis Sterne spores at MIC after 4 hrs. The format is functional, organism-based.
Series [23] has as its system Bacillus anthracis. As to the kind of experiment: Protection against Bacillus anthracis Sterne spores induced cell death in mouse J774A1 cells assessed as dead cells at 10 uM by Sytox green dye staining assay relative to untreated control. The format is functional, J774.A1.
For series [24], the system named is Bacillus anthracis. Kind of series: Antimicrobial activity against Bacillus anthracis Ames by broth microdilution method in presence of 10% fetal calf serum. The format is functional.
Series [25] deals with Bacillus subtilis. Kind of series: Antimicrobial activity against Bacillus subtilis clinical isolate by broth microdilution method. The class given is functional.
Another series deals with Bacillus pumilus. Kind of series: Antimicrobial activity against Bacillus pumilus clinical isolate by broth microdilution method. The format is functional. The gist of the method:
as §2

Series [26] relates to Bacillus anthracis. As to the kind of experiment: Protection against Bacillus anthracis Sterne spores induced cell death in mouse J774A1 cells assessed as live viable cells at 10 uM by Sytox green dye staining assay relative to untreated control. The format is functional, J774.A1.
Series [27] deals with Staphylococcus aureus. Kind of series: Antibacterial activity against Staphylococcus aureus Smith infected in Swiss Webster mouse assessed as assessed as protection against microbe-induced mortality at 10 mg/kg, iv administered as single dose 15 mins post bacterial challenge measured 48 hrs post infection. The class given is functional. The gist of the method: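 Swiss Webster mice (n = 10/group) were challenged i.p. with 8.3 × 10^8 CFU. After 15 min they received a single i.v. dose in 10% dimethyl acetamide–5% dextrose in water (pH 4.0), alongside vehicle and daptomycin (10 mg/kg) controls. Survival was followed for 48 h.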

Series [28] has as its system Bacillus anthracis. Kind of series: Inhibition of spore outgrowth in Bacillus anthracis Sterne spores assessed as reduction in bacterial CFU count at 0.1 ug/ml after 4 hrs relative to untreated control. The format is functional, organism-based.
Series [29] deals with Bacillus subtilis. As to the kind of experiment: Inhibition of protein synthesis in Bacillus subtilis BD54 at 5 X MIC by L-[4,5-3H]leucine incorporation assay. The class given is functional, organism-based. The method in brief: as §1

Molecules are shown by their SMILES. In brackets after ≈: the same amount, converted by molar mass. Activity calls are given as the source filed them. The calls are words filed in the database; no cut-off is given here.

This is an account of results in ChEMBL document CHEMBL1687745 (Antimicrob Agents Chemother, 2009).

The term CC50 denotes the concentration that lowers cell viability or growth by half.

With `c1cc2cc(-c3ccc4cc(-c5ccc6oc(C7=NCCN7)cc6c5)[nH]c4c3)[nH]c2cc1C1=NCCN1`, the MIC stood at 0.7 µg/mL (≈ 1.44 µM) against Bacillus anthracis [1]; 0.1 µg/mL (≈ 0.206 µM) against Enterococcus faecium; 0.5 µg/mL (≈ 1.03 µM) with Staphylococcus aureus [2]; 0.1 µg/mL (≈ 0.206 µM) against Enterococcus faecalis [4]; 1.4 µg/mL (≈ 2.89 µM) in the series with Bacillus anthracis [5]; 0.1 µg/mL (≈ 0.206 µM) in series [6]. Besides, the MIC against Bacillus licheniformis is 1.4 µg/mL (≈ 2.89 µM); against Staphylococcus aureus [8], 0.3 µg/mL (≈ 0.619 µM); in the series with Burkholderia mallei, greater than 9.7 µg/mL; against Staphylococcus aureus [9] it was 2.8 µg/mL (≈ 5.78 µM); with Yersinia pestis it was 9.7 µg/mL (≈ 20 µM); with Burkholderia cepacia it was 22 µg/mL (≈ 45.4 µM). Also, the MIC came to 1.4 µg/mL (≈ 2.89 µM) in the series with Escherichia coli; 0.4 µg/mL (≈ 0.825 µM) with Bacillus anthracis [10]; 0.1 µg/mL (≈ 0.206 µM) against Enterococcus faecalis [11]; 16 µg/mL (≈ 33 µM) against Klebsiella pneumoniae; 0.2 µg/mL (≈ 0.413 µM) in the series on Brevibacillus brevis; 0.4 µg/mL (≈ 0.825 µM) against Bacillus anthracis [12]. The MIC with Enterococcus faecalis [13] is 0.7 µg/mL (≈ 1.44 µM); in series [15], less than 0.1 µg/mL; in series [16] it was greater than 9.7 µg/mL; in series [17], 2.8 µg/mL (≈ 5.78 µM); against Priestia megaterium, 0.4 µg/mL (≈ 0.825 µM); in the series with Staphylococcus aureus [18], 0.7 µg/mL (≈ 1.44 µM). The MIC against Bacillus anthracis [20] was 0.2 µg/mL (≈ 0.413 µM); in series [21], less than 0.1 µg/mL; with Pseudomonas aeruginosa, greater than 80 µg/mL; with Bacillus anthracis [24], 1.4 µg/mL; against Bacillus subtilis [25] it was 0.4 µg/mL (≈ 0.825 µM); with Bacillus pumilus, 0.4 µg/mL (≈ 0.825 µM). The “inhibition (INH)” value in the series on Bacillus subtilis [3] and in the series with Bacillus subtilis [14] was 40% throughout. The MBC in the series on Bacillus anthracis [5] was determined as 2.8 µg/mL (≈ 5.78 µM); with Bacillus anthracis [12], 0.4 µg/mL (≈ 0.825 µM); against Bacillus anthracis [20], 1.2 µg/mL (≈ 2.48 µM). Further, in the series on Bacillus subtilis [7], the inhibition entry was “Active”. For the same compound, in series [19], the CC50 at 72 h is 17 µg/mL. In addition, in the series with Bacillus anthracis [22], the inhibition result is “inactive”. Further, the values for the Activity in the series on Bacillus anthracis [23] and in the series on Bacillus anthracis [26] were 24% and 75%, respectively.
With `CCCCCCCCCC(=O)N[C@@H](Cc1c[nH]c2ccccc12)C(=O)N[C@H](CC(N)=O)C(=O)N[C@@H](CC(=O)O)C(=O)N[C@@H]1C(=O)NCC(=O)N[C@@H](CCCN)C(=O)N[C@@H](CC(=O)O)C(=O)N[C@H](C)C(=O)N[C@@H](CC(=O)O)C(=O)NCC(=O)N[C@H](CO)C(=O)N[C@@H]([C@H](C)CC(=O)O)C(=O)N[C@@H](CC(=O)c2ccccc2N)C(=O)O[C@@H]1C`, the survival at 10 mg/kg in the series on Staphylococcus aureus [27] stood at 80%.
`O=C(O)c1cn(C2CC2)c2cc(N3CCNCC3)c(F)cc2c1=O` [CIPROFLOXACIN]: the MIC in the series with Enterococcus faecium is 20 µg/mL (≈ 60.4 µM); with Staphylococcus aureus [2], 5 µg/mL (≈ 15.1 µM); in series [6] it was 0.1 µg/mL (≈ 0.302 µM); with Staphylococcus aureus [8], 0.3 µg/mL (≈ 0.905 µM); in the series with Enterococcus faecalis [11], 0.6 µg/mL (≈ 1.81 µM); in the series on Klebsiella pneumoniae, 0.2 µg/mL (≈ 0.604 µM). Also, the MIC in series [15] was determined as 0.2 µg/mL (≈ 0.604 µM); in [21], 0.4 µg/mL (≈ 1.21 µM); in the series on Pseudomonas aeruginosa, 0.1 µg/mL (≈ 0.302 µM). Moreover, the inhibition entry in the series with Bacillus subtilis [3], in the series on Bacillus subtilis [7], in the series with Bacillus anthracis [28], in the series on Bacillus subtilis [14] and in the series with Bacillus subtilis [29] was “Active” each time.
`c1cc(-c2cc3ccc(C4=NCCN4)cc3[nH]2)ccc1C1=NCCN1`: the MIC with Bacillus anthracis [1] and against Bacillus anthracis [10] was greater than 16 µg/mL throughout.
